Molecules are shown by their SMILES. Active and inactive are the calls of the source.

Series [1] relates to Rattus norvegicus. Nature of the series: Antihyperglycemic activity in Sprague-Dawley rat assessed as reduction of acetaminophen AUC (0 to 2 hrs) at 10 mg/kg, po relative to control. The series is classed as functional. Further details: scale not given: the % may be the effect or the level left. In outline:
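Male Sprague-Dawley rats, fasted overnight, dosed orally at 10 mL/kg in 0.5% HPMC/0.1% Tween80 (vehicle or compound) at −120 min. Pramlintide (15 μg) was given to a positive-control cohort at −15 min. Baseline plasma was taken at time 0, then acetaminophen (65 mg) by gavage. The plasma acetaminophen concentration–time profile was followed for 3 h; AUC 0–2 h was compared with vehicle.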

Series [2] concerns Mus musculus. Nature of the series: Increase in GIP level in GPR119 knockout mouse at 30 mg/kg, po after 60 mins by ELISA relative to control. The series is classed as functional, organism-based. Further details: dose 30 mg/kg. The essentials: (§1)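 Overnight-fasted wild-type or GPR119 knockout mice were given vehicle (0.5% HPMC/0.1% Tween80) or 30 mg/kg orally at 10 mL/kg. Cardiac blood was drawn 60 min post-dose under isoflurane into chilled K2-EDTA with DPP-4 inhibitor and aprotinin (250 KIU/mL). Plasma was prepared at 4 °C and held at −80 °C. Total GIP was measured by ELISA; n = 10.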
For orientation: An ELISA detects its analyte on a solid surface through an enzyme-linked reagent.

The subject of series [3] is Rattus norvegicus. Briefly: Dose normalized AUC (0 to 24 hrs) in rat at 30 mg/kg. The class given is ADME, organism-based. Further details: dose 30 mg/kg. The settings on record: in vivo.
Series [4] relates to Mus musculus. Nature of the series: Increase in PYY level in GPR119 transgenic wild type mouse at 30 mg/kg, po after 60 mins relative to control. The series is classed as functional. In outline:
(§2)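 Wild-type and GPR119 knockout mice, fasted overnight, were dosed by oral gavage (30 mg/kg, 10 mL/kg, 0.5% HPMC/0.1% Tween80 vehicle). Plasma was obtained from cardiac blood at 60 min in chilled K2-EDTA containing DPP-4 inhibitor and aprotinin, then stored at −80 °C. Hormone levels were compared with vehicle; n = 8–10.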

Series [5] concerns the target T1, Glucose-dependent insulinotropic receptor (Homo sapiens, UniProt Q8TDV5).
T1 sequence (Q8TDV5 whole entry): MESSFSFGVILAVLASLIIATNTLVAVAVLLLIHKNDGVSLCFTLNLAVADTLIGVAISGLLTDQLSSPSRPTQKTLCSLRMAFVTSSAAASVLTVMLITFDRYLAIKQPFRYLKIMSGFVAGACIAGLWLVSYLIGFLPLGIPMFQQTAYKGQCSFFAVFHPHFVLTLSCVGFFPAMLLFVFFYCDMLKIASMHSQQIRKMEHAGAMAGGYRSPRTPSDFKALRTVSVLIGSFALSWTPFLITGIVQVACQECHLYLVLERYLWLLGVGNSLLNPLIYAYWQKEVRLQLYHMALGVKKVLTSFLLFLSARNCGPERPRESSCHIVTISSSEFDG
Briefly: Agonist activity at human GPR119 receptor expressed in CHO-K1 cells co-expressing 6CRE-luciferase gene after 5 hrs by luciferase reporter gene assay. The series is classed as functional, cell-based. The settings on record: read-out: pEC50 (converted). Background: Reporter assays use an easily measured gene product as a stand-in for the process of interest.

Series [6] has as its system Mus musculus. Nature of the series: Increase in GLP-1 level in GPR119 transgenic wild type mouse at 30 mg/kg, po after 60 mins by electrochemiluminescence assay relative to control. The class given is functional. In outline: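 Wild-type and GPR119 knockout mice, fasted overnight, received vehicle (0.5% HPMC/0.1% Tween80) or 30 mg/kg by oral gavage at 10 mL/kg. At 60 min, blood was taken by cardiac puncture under isoflurane into chilled K2-EDTA tubes with DPP-4 inhibitor and aprotinin (250 KIU/mL). Plasma was spun at 4 °C and stored at −80 °C. Total GLP-1 was measured by electrochemiluminescence immunoassay; n = 10.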

Series [7] can be described thus: Clearance in rat at 30 mg/kg. The class given is ADME, organism-based. Set-up: dose 30 mg/kg. As to conditions: in vivo.
Series [8] is filed under the species Rattus norvegicus. Nature of the series: Potentiation of 3 mM of glucose-induced insulin secretion in rat islet at 0.3 uM.
Series [9] in a line: Oral bioavailability in rat at 30 mg/kg. The class given is ADME, organism-based. As to conditions: in vivo.
Series [10] can be described thus: Clearance in mouse at 30 mg/kg. The class given is ADME, organism-based. Further details: dose 30 mg/kg. The settings on record: in vivo.
Series [11] in a line: Half life in rat at 30 mg/kg. The series is classed as ADME, organism-based. Set-up: dose 30 mg/kg. As to conditions: in vivo.
Series [12] can be described thus: Half life in mouse at 30 mg/kg. Set-up: dose 30 mg/kg. The settings on record: in vivo. The series is classed as ADME, organism-based.
Series [13] concerns Mus musculus. Nature of the series: Increase in glucagon level in GPR119 knockout mouse at 30 mg/kg, po after 60 mins. The class given is functional, organism-based. Set-up: dose 30 mg/kg. In outline: as §2
The subject of series [14] is Mus musculus. Briefly: Dose normalized AUC (0 to 24 hrs) in mouse at 30 mg/kg. The class given is ADME, organism-based. Further details: dose 30 mg/kg. As to conditions: in vivo.
Series [15] in a line: Cmax in mouse at 30 mg/kg. Set-up: dose 30 mg/kg. The series is classed as ADME, organism-based. The settings on record: in vivo.
The nature of series [16]: Volume of distribution at steady state in mouse at 30 mg/kg. As to conditions: in vivo, read-out: Vdss. Further details: dose 30 mg/kg. The class given is ADME, organism-based.
The target in the next series is Cytochrome P450 2C9 (Homo sapiens, UniProt P11712). Nature of the series: Inhibition of CYP2C9. The class given is ADME.
Sequence of Cytochrome P450 2C9 (P11712 whole entry): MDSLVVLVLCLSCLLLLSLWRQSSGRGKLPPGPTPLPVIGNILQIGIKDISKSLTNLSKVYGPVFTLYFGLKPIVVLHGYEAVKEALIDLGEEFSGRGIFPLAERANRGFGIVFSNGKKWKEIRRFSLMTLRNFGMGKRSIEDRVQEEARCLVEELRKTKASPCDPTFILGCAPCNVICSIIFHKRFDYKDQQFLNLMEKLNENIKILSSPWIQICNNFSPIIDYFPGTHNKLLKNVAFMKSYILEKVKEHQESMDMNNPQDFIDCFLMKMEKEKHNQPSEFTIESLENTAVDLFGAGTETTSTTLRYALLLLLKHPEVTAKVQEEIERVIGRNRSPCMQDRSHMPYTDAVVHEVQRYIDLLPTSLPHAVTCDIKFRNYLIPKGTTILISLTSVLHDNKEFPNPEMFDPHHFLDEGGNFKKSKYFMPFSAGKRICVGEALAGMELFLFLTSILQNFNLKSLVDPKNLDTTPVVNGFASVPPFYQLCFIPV
The nature of series [17]: Volume of distribution at steady state in rat at 30 mg/kg. Further details: dose 30 mg/kg. The class given is ADME, organism-based. The settings on record: in vivo, read-out: Vdss.
In series [18] the test system is Rattus norvegicus. Nature of the series: Antihyperglycemic activity in Wistar rat assessed as glucose excursion curve at 10 mg/kg, po by glucose tolerance test. The class given is functional.
For a further series, the system named is PCC. Briefly: Induction of GLP1 secretion in C57BL/6 mouse PCC cells at 0.1 to 1 uM after 24 hrs. The series is classed as functional, cell-based. In outline: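 Primary colonic crypts were isolated from mouse colon by three 15 min, 37 °C digests with collagenase II, dispase I, DNase I and hyaluronidase, then pooled and washed. Crypts were seeded on Matrigel-coated plates in high-glucose DMEM with 10% FBS and allowed to attach for 24 h. GLP-1 secretion was then assayed as for GLUTag cells (2 h KRB exposure, electrochemiluminescent active GLP-1 immunoassay).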

For series [19], the species on record is Rattus norvegicus. Briefly: Potentiation of 12 mM of glucose-induced insulin secretion in rat islet at 0.3 uM.
Another series concerns the target T2, MAO-B (Homo sapiens, UniProt P27338).
T2 sequence (P27338 whole entry): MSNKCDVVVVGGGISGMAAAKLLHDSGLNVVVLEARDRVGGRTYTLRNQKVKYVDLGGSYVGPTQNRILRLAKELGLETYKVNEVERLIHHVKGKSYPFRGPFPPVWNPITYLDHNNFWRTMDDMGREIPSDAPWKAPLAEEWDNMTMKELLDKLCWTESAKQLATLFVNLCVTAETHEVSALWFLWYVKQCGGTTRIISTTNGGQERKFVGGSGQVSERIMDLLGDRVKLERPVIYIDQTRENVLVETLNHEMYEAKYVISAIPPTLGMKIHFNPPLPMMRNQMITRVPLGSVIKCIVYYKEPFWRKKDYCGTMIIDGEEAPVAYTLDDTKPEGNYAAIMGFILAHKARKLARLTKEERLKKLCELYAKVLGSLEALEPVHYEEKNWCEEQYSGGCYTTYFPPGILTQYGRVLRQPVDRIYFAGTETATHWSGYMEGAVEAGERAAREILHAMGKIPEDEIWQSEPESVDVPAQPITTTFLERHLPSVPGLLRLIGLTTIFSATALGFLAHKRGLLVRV
Briefly: Inhibition of MAO-B at 10 uM. The essentials:
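Compound was tested at 10 μM in a panel of 68 receptors, ion channels and enzymes. Percent inhibition or stimulation was recorded.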

Series [20] concerns Mus musculus. Briefly: Increase in GIP level in GPR119 transgenic wild type mouse at 30 mg/kg, po after 60 mins by ELISA relative to control. The class given is functional. The essentials: as §1

In the case of `CC(C)OC(=O)N1CCC(Oc2ncnc3c2CCN3c2ccc(S(C)(=O)=O)cc2F)CC1`, the Activity with Rattus norvegicus [1] turned out to be 27%; in the series on Rattus norvegicus [18] it was 43%. In addition, the outcome in the series on Mus musculus [2], in the series filed under Rattus norvegicus [8] and with Mus musculus [13] was inactive. For the same compound, the AUC/dose amounted to 2.04 µg·h/mL in the series on Rattus norvegicus [3] and 1.7 µg·h/mL in the series on Mus musculus [14]. Besides, the “fold change (FC)” value in the series with Mus musculus [4] worked out at 3; in the series with Mus musculus [6], 4; in the series on Mus musculus [20], 2. For the same compound, the EC50 in series [5] is 50.1 nM. Besides, the clearance (in general, the volume of plasma or blood freed of the substance per unit of time) in [7] is 8.4 mL/min/kg; in [10], 7.2 mL/min/kg. Also, the bioavailability – broadly, dose-corrected exposure relative to a reference, in per cent – in series [9] is 66%. Moreover, the half-life (as a rule, the time needed for the level to fall by half in the phase considered) in [11] is 8.7 h; in series [12], 2.8 h. Further, the Cmax – broadly, the maximum level reached in the sampled fluid or tissue – in series [15] is 8.4 µM. In addition, the figures for the Vd in series [16] and in series [17] were 0.7 L/kg and 1.5 L/kg, respectively. For the same compound, on Cytochrome P450 2C9, the IC50 (in general, the point on the concentration scale where inhibition reaches its midpoint) is 3000 nM. Also, the result in the series with PCC and in the series listed under Rattus norvegicus [19] was Active. Moreover, on MAO-B, the inhibition (commonly the share of the control response that was lost under treatment) at 10 µM is 54%.

The record behind these values is ChEMBL document CHEMBL2176966, “Discovery of 6,7-dihydro-5H-pyrrolo[2,3-a]pyrimidines as orally available G protein-coupled receptor 119 agonists” (J Med Chem, 2012).
